Converted amounts (≈) assume the structure as drawn.
Legend:
[1] = Dissociation constant, pKa of the compound; assay type: physicochemical
[2] = target: Lysozyme C (Gallus gallus) (UniProt P00698); experiment: Renaturation of 1 mg/mL reduced hen egg white lysozyme assessed as maximum enzyme activity at 20 mM at pH 8 by Micrococcus lysodeikticus lysis-based enzyme assay in presence of 1 mM GSSG; parameters: scale not given: the % may be the effect or the level left
Outline: (§1)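 Reduced lysozyme was dissolved in 0.1 M acetic acid with 6 M Gdn HCl (pH 2.5), brought to pH 7.0 or 8.0 with KOH, and set to 10 mg/mL by A280. It was then diluted 10-fold into deoxygenated buffer: 0.1 M bis tris propane–HCl or Tris–HCl, 1.25 M Gdn HCl, 1 mM EDTA, thiol plus GSSG. Final protein was 1 mg/mL, final Gdn HCl 1.7 M, 25 °C. Aliquots taken at intervals and assayed for activity. Errors are standard deviations.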

[3] = target: Lysozyme C (Gallus gallus) (UniProt P00698); experiment: Renaturation of 1 mg/mL reduced hen egg white lysozyme assessed as maximum enzyme activity at 10 mM at pH 8 by Micrococcus lysodeikticus lysis-based enzyme assay in presence of 1 mM GSSG; parameters: scale not given: the % may be the effect or the level left; outline: as §1
[4] = Solubility of the compound in water; assay type: physicochemical; details: buffer
[5] = target: Lysozyme C (Gallus gallus) (UniProt P00698); experiment: Renaturation of 1 mg/mL reduced hen egg white lysozyme assessed as apparent rate of renaturation at 10 mM at pH 7 by Micrococcus lysodeikticus lysis-based enzyme assay in presence of 1 mM GSSG; outline: as §1
[6] = target: Lysozyme C (Gallus gallus) (UniProt P00698); experiment: Renaturation of 1 mg/mL reduced hen egg white lysozyme assessed as apparent rate of renaturation at 10 mM at pH 7 by Micrococcus lysodeikticus lysis-based enzyme assay in presence of 0.5 mM GSSG; outline: as §1
[7] = target: Lysozyme C (Gallus gallus) (UniProt P00698); experiment: Renaturation of 1 mg/mL reduced hen egg white lysozyme assessed as apparent rate of renaturation at 20 mM at pH 8 by Micrococcus lysodeikticus lysis-based enzyme assay in presence of 1 mM GSSG; outline: as §1
[8] = target: Lysozyme C (Gallus gallus) (UniProt P00698); experiment: Renaturation of 1 mg/mL reduced hen egg white lysozyme assessed as apparent rate of renaturation at 10 mM at pH 8 by Micrococcus lysodeikticus lysis-based enzyme assay in presence of 1 mM GSSG; outline: as §1
[9] = target: Lysozyme C (Gallus gallus) (UniProt P00698); experiment: Renaturation of 1 mg/mL reduced hen egg white lysozyme assessed as maximum enzyme activity at 10 mM at pH 7 by Micrococcus lysodeikticus lysis-based enzyme assay in presence of 1 mM GSSG; parameters: scale not given: the % may be the effect or the level left; outline: as §1
[10] = target: Lysozyme C (Gallus gallus) (UniProt P00698); experiment: Renaturation of 1 mg/mL reduced hen egg white lysozyme assessed as maximum enzyme activity at 10 mM at pH 7 by Micrococcus lysodeikticus lysis-based enzyme assay in presence of 0.5 mM GSSG; parameters: scale not given: the % may be the effect or the level left; outline: as §1
[11] = target: Lysozyme C (Gallus gallus) (UniProt P00698); experiment: Renaturation of 0.1 mg/mL reduced hen egg white lysozyme assessed as apparent rate of renaturation at 0.5 mM at pH 7 by Micrococcus lysodeikticus lysis-based enzyme assay in presence of 0.2 mM GSSG
Outline: (§2)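 Reduced lysozyme (10 mg/mL) diluted 100-fold into deoxygenated renaturation buffer: 0.1 M bis tris propane–HCl (pH 7.0) or 0.1 M Tris–HCl (pH 8.0), 1 mM EDTA, 0.5 M Gdn HCl, thiol plus GSSG. Mixed by vortexing for 15 s, held at 25 °C. 20 µL aliquots taken at set times and assayed for recovery of enzymatic activity.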

[12] = target: Lysozyme C (Gallus gallus) (UniProt P00698); experiment: Renaturation of 0.1 mg/mL reduced hen egg white lysozyme assessed as maximum enzyme activity at 0.5 mM at pH 7 by Micrococcus lysodeikticus lysis-based enzyme assay in presence of 0.2 mM GSSG; parameters: scale not given: the % may be the effect or the level left; outline: as §2
[13] = target: Lysozyme C (Gallus gallus) (UniProt P00698); experiment: Renaturation of 0.1 mg/mL reduced hen egg white lysozyme assessed as maximum enzyme activity at 3 mM at pH 7 by Micrococcus lysodeikticus lysis-based enzyme assay in presence of 0.2 mM GSSG; parameters: scale not given: the % may be the effect or the level left; outline: as §2
[14] = target: Lysozyme C (Gallus gallus) (UniProt P00698); experiment: Renaturation of 0.1 mg/mL reduced hen egg white lysozyme assessed as maximum enzyme activity at 0.5 mM at pH 8 by Micrococcus lysodeikticus lysis-based enzyme assay in presence of 0.2 mM GSSG; parameters: scale not given: the % may be the effect or the level left; outline: as §2
[15] = target: Lysozyme C (Gallus gallus) (UniProt P00698); experiment: Renaturation of 0.1 mg/mL reduced hen egg white lysozyme assessed as maximum enzyme activity at 3 mM at pH 8 by Micrococcus lysodeikticus lysis-based enzyme assay in presence of 0.2 mM GSSG; parameters: scale not given: the % may be the effect or the level left; outline: as §2
[16] = target: Lysozyme C (Gallus gallus) (UniProt P00698); experiment: Renaturation of 0.1 mg/mL reduced hen egg white lysozyme assessed as apparent rate of renaturation at 3 mM at pH 7 by Micrococcus lysodeikticus lysis-based enzyme assay in presence of 0.2 mM GSSG; outline: as §2
[17] = target: Lysozyme C (Gallus gallus) (UniProt P00698); experiment: Renaturation of 0.1 mg/mL reduced hen egg white lysozyme assessed as apparent rate of renaturation at 0.5 mM at pH 8 by Micrococcus lysodeikticus lysis-based enzyme assay in presence of 0.2 mM GSSG; outline: as §2
[18] = target: Lysozyme C (Gallus gallus) (UniProt P00698); experiment: Renaturation of 0.1 mg/mL reduced hen egg white lysozyme assessed as apparent rate of renaturation at 3 mM at pH 8 by Micrococcus lysodeikticus lysis-based enzyme assay in presence of 0.2 mM GSSG; outline: as §2
[19] = target: Lysozyme C (Gallus gallus) (UniProt P00698); experiment: Renaturation of 0.1 mg/mL reduced hen egg white lysozyme assessed as maximum enzyme activity at 2 mM at pH 7 by Micrococcus lysodeikticus lysis-based enzyme assay in presence of 0.2 mM GSSG; parameters: scale not given: the % may be the effect or the level left; outline: as §2
[20] = target: Lysozyme C (Gallus gallus) (UniProt P00698); experiment: Renaturation of 0.1 mg/mL reduced hen egg white lysozyme assessed as maximum enzyme activity at 2 mM at pH 8 by Micrococcus lysodeikticus lysis-based enzyme assay in presence of 0.2 mM GSSG; parameters: scale not given: the % may be the effect or the level left; outline: as §2
[21] = Solubility of the compound at pH 7; assay type: physicochemical; details: buffer
[22] = target: Lysozyme C (Gallus gallus) (UniProt P00698); experiment: Renaturation of 0.1 mg/mL reduced hen egg white lysozyme assessed as apparent rate of renaturation at 2 mM at pH 7 by Micrococcus lysodeikticus lysis-based enzyme assay in presence of 0.2 mM GSSG; outline: as §2
[23] = target: Lysozyme C (Gallus gallus) (UniProt P00698); experiment: Renaturation of 0.1 mg/mL reduced hen egg white lysozyme assessed as apparent rate of renaturation at 2 mM at pH 8 by Micrococcus lysodeikticus lysis-based enzyme assay in presence of 0.2 mM GSSG; outline: as §2
[24] = target: Lysozyme C (Gallus gallus) (UniProt P00698); experiment: Renaturation of 1 mg/mL reduced hen egg white lysozyme assessed as maximum enzyme activity at 40 mM at pH 7 by Micrococcus lysodeikticus lysis-based enzyme assay in presence of 1 mM GSSG; parameters: scale not given: the % may be the effect or the level left
Outline: (§3)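 Reduced lysozyme prepared in 0.1 M acetic acid with 6 M Gdn HCl, pH 2.5, then neutralised to pH 7.0 or 8.0 with KOH and set to 10 mg/mL. Diluted 10-fold into deoxygenated buffer: 0.1 M bis tris propane–HCl (pH 7.0) or Tris–HCl (pH 8.0), 1 mM EDTA, thiol plus GSSG. Final 1 mg/mL protein, 1.7 M Gdn HCl, 25 °C. Aliquots taken over time, diluted and assayed for activity.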

[25] = target: Lysozyme C (Gallus gallus) (UniProt P00698); experiment: Renaturation of 1 mg/mL reduced hen egg white lysozyme assessed as maximum enzyme activity at 40 mM at pH 8 by Micrococcus lysodeikticus lysis-based enzyme assay in presence of 1 mM GSSG; parameters: scale not given: the % may be the effect or the level left; outline: as §3
[26] = target: Lysozyme C (Gallus gallus) (UniProt P00698); experiment: Renaturation of 1 mg/mL reduced hen egg white lysozyme assessed as apparent rate of renaturation at 40 mM at pH 7 by Micrococcus lysodeikticus lysis-based enzyme assay in presence of 1 mM GSSG; outline: as §3
[27] = target: Lysozyme C (Gallus gallus) (UniProt P00698); experiment: Renaturation of 1 mg/mL reduced hen egg white lysozyme assessed as apparent rate of renaturation at 40 mM at pH 8 by Micrococcus lysodeikticus lysis-based enzyme assay in presence of 1 mM GSSG; outline: as §3
[28] = target: Lysozyme C (Gallus gallus) (UniProt P00698); experiment: Renaturation of 0.1 mg/mL reduced hen egg white lysozyme assessed as maximum enzyme activity at 0.25 mM at pH 8 by Micrococcus lysodeikticus lysis-based enzyme assay in presence of 0.2 mM GSSG; parameters: scale not given: the % may be the effect or the level left; outline: as §2
[29] = target: Lysozyme C (Gallus gallus) (UniProt P00698); experiment: Renaturation of 0.1 mg/mL reduced hen egg white lysozyme assessed as maximum enzyme activity at 1 mM at pH 8 by Micrococcus lysodeikticus lysis-based enzyme assay in presence of 0.2 mM GSSG; parameters: scale not given: the % may be the effect or the level left; outline: as §2
[30] = Solubility of the compound at pH 8; assay type: physicochemical; details: buffer
[31] = target: Lysozyme C (Gallus gallus) (UniProt P00698); experiment: Renaturation of 0.1 mg/mL reduced hen egg white lysozyme assessed as apparent rate of renaturation at 0.25 mM at pH 8 by Micrococcus lysodeikticus lysis-based enzyme assay in presence of 0.2 mM GSSG; outline: as §2
[32] = target: Lysozyme C (Gallus gallus) (UniProt P00698); experiment: Renaturation of 0.1 mg/mL reduced hen egg white lysozyme assessed as apparent rate of renaturation at 1 mM at pH 8 by Micrococcus lysodeikticus lysis-based enzyme assay in presence of 0.2 mM GSSG; outline: as §2
[33] = target: Lysozyme C (Gallus gallus) (UniProt P00698); experiment: Renaturation of 1 mg/mL reduced hen egg white lysozyme assessed as apparent rate of renaturation at 20 mM at pH 7 by Micrococcus lysodeikticus lysis-based enzyme assay in presence of 1 mM GSSG; outline: as §1
[34] = target: Lysozyme C (Gallus gallus) (UniProt P00698); experiment: Renaturation of 1 mg/mL reduced hen egg white lysozyme assessed as maximum enzyme activity at 20 mM at pH 7 by Micrococcus lysodeikticus lysis-based enzyme assay in presence of 1 mM GSSG; parameters: scale not given: the % may be the effect or the level left; outline: as §1

Lysozyme C (Gallus gallus), sequence (P00698 whole entry): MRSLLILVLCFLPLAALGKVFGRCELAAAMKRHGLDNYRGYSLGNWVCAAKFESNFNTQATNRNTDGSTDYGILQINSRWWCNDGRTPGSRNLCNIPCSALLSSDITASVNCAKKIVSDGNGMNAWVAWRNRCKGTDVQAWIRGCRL

N[C@@H](CS)C(=O)O [CYSTEINE]
pKa [1]: 8.7

C[N+](C)(CCCCCC[N+](C)(C)Cc1ccc(S)cc1)Cc1ccc(S)cc1.[Br-].[Br-]
Activity [2]: 49% | Activity [3]: 78% | solubility [4]: soluble | Activity [5]: 0.011 min⁻¹ | Activity [6]: 0.013 min⁻¹ | Activity [7]: 0.017 min⁻¹ | Activity [8]: 0.016 min⁻¹ | Activity [9]: 74% | Activity [10]: 70%

O=C(OCCOCCOCCOCCS)c1ccc(S)cc1
Activity [11]: 0.038 min⁻¹ | Activity [12]: 39% | Activity [13]: 36% | Activity [14]: 73% | Activity [15]: 43% | Activity [16]: 0.045 min⁻¹ | Activity [17]: 0.087 min⁻¹ | Activity [18]: 0.072 min⁻¹

O=C(OCCOCCS)c1ccc(S)cc1
Activity [14]: 53% | Activity [15]: 9% | Activity [17]: 0.072 min⁻¹ | Activity [18]: 0.08 min⁻¹

OCCS [2-MERCAPTOETHANOL]
pKa [1]: 9.6

O=C(OCCOCCOCCS)c1ccccc1S
Activity [11]: 0.013 min⁻¹ | Activity [12]: 55% | Activity [19]: 19% | Activity [14]: 58% | Activity [20]: 62% | solubility [21]: 4000 µM (≈ 1210 µg/mL) | Activity [22]: 0.001 min⁻¹ | Activity [17]: 0.041 min⁻¹ | Activity [23]: 0.009 min⁻¹

C[N+](C)(C)Cc1ccc(S)cc1
Activity [24]: 82% | Activity [25]: 81% | Activity [26]: 0.017 min⁻¹ | Activity [27]: 0.018 min⁻¹

O=C(OCCOCCOCCS)c1ccccc1
Activity [28]: 68% | Activity [29]: 2% | solubility [30]: 2000 µM (≈ 541 µg/mL) | Activity [31]: 0.028 min⁻¹ | Activity [32]: 0.012 min⁻¹

O=C(OCCOCCOCCS)c1ccc(S)cc1
Activity [11]: 0.025 min⁻¹ | Activity [12]: 57% | Activity [13]: 23% | Activity [14]: 63% | Activity [15]: 16% | Activity [16]: 0.02 min⁻¹ | Activity [17]: 0.076 min⁻¹ | Activity [18]: 0.1 min⁻¹

O=C(OCCOCCOCCOCCS)c1ccccc1S
Activity [11]: 0.008 min⁻¹ | Activity [12]: 85% | Activity [13]: 2% | Activity [14]: 76% | Activity [15]: 27% | Activity [16]: 0.01 min⁻¹ | Activity [17]: 0.061 min⁻¹ | Activity [18]: 0.023 min⁻¹

C[N+](C)(CCC[N+](C)(C)Cc1ccc(S)cc1)Cc1ccc(S)cc1.[Br-].[Br-]
Activity [2]: 88% | Activity [25]: 77% | solubility [4]: soluble | Activity [5]: 0.012 min⁻¹ | Activity [33]: 0.015 min⁻¹ | Activity [7]: 0.022 min⁻¹ | Activity [27]: 0.023 min⁻¹ | Activity [9]: 83% | Activity [34]: 86%

From ChEMBL document CHEMBL1932936, “Oxidative folding of lysozyme with aromatic dithiols, and aliphatic and aromatic monothiols” (Bioorg Med Chem, 2012)
